Results: the EternaBench riboswitch data

Tests used:
MS2 coat protein [1] = test: apparent Kd, MS2 coat protein; higher = weaker binding; RNA-MaP array; theophylline 2 mM where present
Summary of the method: (§1)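 Stalled E. coli RNA polymerase produced the designs on Illumina sequencing-chip clusters. SNAP-549-labelled MS2 coat protein was added from 0.7 or 1.5 nM, doubling to 3 µM, without and then with constant ligand, in 100 mM Tris-HCl pH 7.5, 80 mM KCl, 4 mM MgCl2, BSA, DTT, yeast tRNA and Tween-20. The apparent Kd is the median of filtered per-cluster fits of green signal normalised to red-channel RNA signal and control-cluster median Fmax.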

MS2 coat protein [2] = test: apparent Kd, MS2 coat protein; higher = weaker binding; RNA-MaP array; tryptophan 2.4 mM where present
Summary of the method: as §1

[3] = designed as: ON switch for theophylline, no ligand
[4] = ligand present: theophylline, designed as: ON switch for theophylline
[5] = designed as: ON switch for tryptophan, no ligand
[6] = ligand present: tryptophan, designed as: ON switch for tryptophan
[7] = designed as: OFF switch for tryptophan, no ligand
[8] = ligand present: tryptophan, designed as: OFF switch for tryptophan
[9] = designed as: OFF switch for theophylline, no ligand
[10] = ligand present: theophylline, designed as: OFF switch for theophylline

| Sequence | apparent Kd (MS2 coat protein [1]; [3]) [nM] | apparent Kd (MS2 coat protein [1]; [4]) [nM] | apparent Kd (MS2 coat protein [1]; [9]) [nM] | apparent Kd (MS2 coat protein [1]; [10]) [nM] | also measured |
| --- | --- | --- | --- | --- | --- |
| AAUAACAUGAGGAUCACCCAUGUAAAAGAUACCAGAUGCAUGAUGAUCCCUUGGCAGCUUAAACGCGAUUGGAAACAAUCGCGAA | 27.6 | 148 |  |  |  |
| GGAUUCAACUCGGCCGCCACUGGUGAUCCUAAUGUACAUGAGGAUCACCCAUGUACAUGAGAAUAUAGGACCGGGAGAUAAGUUA |  |  |  |  | apparent Kd (MS2 coat protein [2]; [5]): 29 nM; apparent Kd (MS2 coat protein [2]; [6]): 24.2 nM |
| UAAUCAGUGCCGGUUCUCGGAUCCUCAUGUCGAGGACCGGUACGGCCGCCACUCGAAACAUGAGGAUCACCCAUGUAAUAAUAAU |  |  |  |  | apparent Kd (MS2 coat protein [2]; [7]): 89.6 nM; apparent Kd (MS2 coat protein [2]; [8]): 65.8 nM |
| ACAUGAGGAUCACCCAUGUGGCGACUUGAUACCAGACCCGCACUAGUCCCUUGGCAGCAACUACGUGUGGGACACCCAUGUGAAG |  |  | 20.8 | 33.7 |  |
| UUCUACAUGAGGAUCACCCAUGUGGGUGAUACCAGCACUUUUUGGUGCCCUUGGCAGCACAUGAGAAUGCCGUAAAAUCGGCGAU | 334 | 500 |  |  |  |
| AAUAACAUGAGGAUCACCCAUGUAAAAGAUACCAGAGUGAUGAUCCUCCCUUGGCAGCUUAAACGCUAUUGGAAACAAUAGCGAA | 70.2 | 167 |  |  |  |
| AAUGUCGGAUCGGCCGCCACUGGUUGGCCCUGUGUACAUGAGGAUCACCCAUGUCCAUCCCAAACCAGGACCGGGAUCUUUAUGU |  |  |  |  | apparent Kd (MS2 coat protein [2]; [5]): 36.1 nM; apparent Kd (MS2 coat protein [2]; [6]): 13 nM |
| GUGUGGAGCUCGGCCGCCACUCAAACAUGAGGAUCACCCAUGUAAAACAUGAGGAUCACCCAUGUGAGGACCGGGAGAAACACGA |  |  |  |  | apparent Kd (MS2 coat protein [2]; [7]): 338 nM; apparent Kd (MS2 coat protein [2]; [8]): 404 nM |
| UAAACACAUGAGGAUCACCCAUGUCAUGAUACCAGUCAACAUGAGGACCCUUGGCAGCAUAAAAUGGGUAACAUGAGGAUCACCC |  |  | 38.4 | 112 |  |
| ACAUGAGGAUCACCCAUGUCUGCCACUGAUACCAGCGGAUGCCAACGCCCUUGGCAGCAGAACAUGAGGAUCACCCAUGUAGGCA | 319 | 209 |  |  |  |
| ACAUGAGGAUCACCCAUGUGCAGCACGGAUACCAGCGUCCUAGUGCGCCCUUGGCAGCCGGACAUGAGGAUCACCCAUGUGUGGG |  |  | 77.6 | 219 |  |
| UCGUGUAUAACGGAUACCAGUGAGAAGGAUACAUGAGGAUCACCCAUGUGAGUUGAUCCACACCCUUGGCAGCUGUAUAUAUCUA | 194 | 1100 |  |  |  |
| AAGGUGAUCCCAGAUACCAGCUUAACAUGAGGAUCACCCAUGUUUGGGACGAAAGUCCCGGGCCCUUGGCAGCUGGGUUGCCAAG | 196 | 131 |  |  |  |
| UGUCAUGGAAACAUGACAGGUUCUACCGGUCGAGGACCGGUACGGCCGCCACUCGAUUGGUGGCACAUGAGGAUCACCCAUGUUA |  |  |  |  | apparent Kd (MS2 coat protein [2]; [5]): 25.2 nM; apparent Kd (MS2 coat protein [2]; [6]): 25.2 nM |
| UCGUAUGCGGCGGCCGCCACUCGCGGAUAACGAGAGCUUAACAUGAGGAUCACCCAUGUGUCAUGGAGGACCGGGCCCAUUCACA |  |  |  |  | apparent Kd (MS2 coat protein [2]; [5]): 29.2 nM; apparent Kd (MS2 coat protein [2]; [6]): 31.4 nM |
| AAACAUUGCUCAGAUACCAGACAUGAGGAUCACCCAUGUACCGAGGUACCCGAAAGGAAUGUCCCUUGGCAGCUGAGCAAUGAAA |  |  | 12 | 129 |  |
| GCAUCCUAGUCGGCCGCCACUGCAAUUGUAAUACUGCUACAUGAACAUGAGGAUCACCCAUGUAGCAGGACCGGGACUAGGAUGC |  |  |  |  | apparent Kd (MS2 coat protein [2]; [5]): 164 nM; apparent Kd (MS2 coat protein [2]; [6]): 27 nM |
| AAGGUGAUCCGUGAUACCAGCUCAACAUGAGGAUCACCCAUGUAAGCCUGGAAACAGGCGAGCCCUUGGCAGCACGGUAAUAAUA | 11.9 | 13.8 |  |  |  |
| ACGAACGAUAGUGAUACCAGACGAACAUGAGGAUCACCCAUGUUAUACACAUGGUUUAUUGUCCCUUGGCAGCACUUUAAGUUCG |  |  | 147 | 89.6 |  |
| UCACAUGAGGAUCACCCAUGUACAGGCGAUACCAGCCGUACAUUGGGCCCUUGGCAGCGCACCGAGACCUUUAUAAGCACCUCGG | 29.5 | 192 |  |  |  |
| AGCAUUGUAACAGAUACCAGACUUUUAAUGCCUCUAAUAACAUGAGGAUCACCCAUGUAUGUCCCUUGGCAGCUGUUAUGAUGCA |  |  | 115 | 220 |  |
| AACAGGGCUUCCACGAAGCCCUAAGGUGAUACCAGCACAUGUAAGUGCCCUUGGCAGCACGGUACAUGAGGAUCACCCAUGUAGA | 50.3 | 366 |  |  |  |
| AUAUGAUCAUAUGAUACCAGAAAUGGUAUUCCUUUCUUUCUUACAUGAGGAUCACCCAUGUUCCCUUGGCAGCAUAUGAUCAUAU |  |  | 174 | 193 |  |
| UGGAAAGCACAUGAGGAUCACCCAUGUGAUACCAGCUGAAACUAAGGCCCUUGGCAGCACAUGGUACCAACCCUUUGGUAGUCCA |  |  | 11.9 | 50.5 |  |
| CAUGAAGUAACUGAUACCAGUGUACUGACAUGAGGAUCACCCAUGUUGGGUUUUGUUGUACACCCUUGGCAGCAGAAUCUUUAUG |  |  | 69.1 | 110 |  |
| AUAUUAGACCUGGAUACCAGCGACAUGAGGAUCACCCAUGUAUGUGCAUCAGCCAUGAUAUGCCCUUGGCAGCCACCGAGGUCGU |  |  | 13.6 | 37.2 |  |

| Sequence | apparent Kd (MS2 coat protein [1]; [3]) [nM] | apparent Kd (MS2 coat protein [1]; [4]) [nM] | apparent Kd (MS2 coat protein [1]; [9]) [nM] | apparent Kd (MS2 coat protein [1]; [10]) [nM] | also measured |
| --- | --- | --- | --- | --- | --- |
| UGACAUUGCUCAGAUACCAGACAUGAGGAUCACCCAUGUACCAAGGUAAGAAAAUAACAUGUCCCUUGGCAGCUGAGCAAUGUCU |  |  | 16.2 | 240 |  |
| ACAUGAGGAUCACCCAUGUGGCGUCUUGAUACCAGACGAGAAGUAGUCCCUUGGCAGCAAAUACGUGAGGAUCACACAUGUGCGA |  |  | 23.2 | 37.3 |  |
| UGACAUUGCUGCGAUACCAGACAUGAGGAUCACCCAUGUACCAAGGUAAGAAAAUAACAUGUCCCUUGGCAGCGCAGCAAUGUCU |  |  | 14.9 | 284 |  |
| UUAAGAGGAUAUCAAAUUUGAUUUUGUGAUACCAGAAUAAUUUUAUUCCCUUGGCAGCAUGACAUGAGGAUCACCCAUGUGUCUU | 37 | 30 |  |  |  |
| CAUGAAGUAACUGAUACCAGUGUACACAUGAGGAUCACCCAUGUGUUGGGUUUUGUUGUACACCCUUGGCAGCAGAAUCUUUAUG |  |  | 56.6 | 100 |  |
| AUAGUCUUGAGUGAUACCAGACUACAUGAGGAUCACCCAUGUUUCUUUUGGUUAUCAUGUGUCCCUUGGCAGCACGCAUGUAUAG |  |  | 16.4 | 65.8 |  |
| AUUAUCAUGGUCAUAUAUAUAUCUUCAGAUACCAGACUAUAUUAAGUCCCUUGGCAGCUGUUACAUGAGGAUCACCCAUGUUAUA |  |  | 172 | 43.5 |  |
| AUCGUACCUAGUGAUACCAGCAAGUGAUCAUAACAUGAGGAUCACCCAUGUAAUCAGUGAUGCCCUUGGCAGCAUAAUCGUUACA | 193 | 155 |  |  |  |
| AAUCUGUCGGGUGAUACCAGCCUCGGCACAUCUCGUGCCGAACAUGAGGAUCACCCAUGUGGCCCUUGGCAGCACAUGACAAAUC | 381 | 85.3 |  |  |  |
| UAUAAAAUAACAGAUACCAGCGUGUUAUAAAACAUGAGGAUCACCCAUGUAGUGAUCAAGCGCCCUUGGCAGCUGGUAUUUUAUG | 79.3 | 133 |  |  |  |
| AUCGUACCUGAUGAUACCAGCAAUUGCUCGUGACAUGAGGAUCACCCAUGUGACCAGUGAUGCCCUUGGCAGCAUGGUCGGUGCA | 97.1 | 13.3 |  |  |  |
| AUUUAUGGUCGUGAUACCAGACAUACAUGAGGAUCACCCAUGUGAAAUAACAUAAUUUAGGUCCCUUGGCAGCACUUUUUAAUUA | 53.8 | 38.3 |  |  |  |
| ACGUCACGUUUACUCGUGGUUUCGAUCGAUACCAGUAGCGAGAGUUACCCUUGGCAGCGACAUGAGGAUCACCCAUGUGCGAAGA |  |  | 11.8 | 15.9 |  |
| GCCCUUGGCAGCGAUACCAGCCAAAAUUAAAAUAAACCUCUACAUGAGGAUCACCCAUGUGGCCCUUGGCAGCGAUACCAGCAAA |  |  | 49.7 | 76.4 |  |
| ACGUCUCGAAAACUCGUAGUAACUAUAGAUACCAGUAGCGAGAGUUACCCUUGGCAGCUACAUGAGGAUCACCCAUGUACGAGGA |  |  | 15.6 | 15 |  |
| AAAAUAAAUAAAACGGGUAACAUGAAGGAUACCAGCCAGGAAACUGGCCCUUGGCAGCCUCUACAUGAGGAUCACCCAUGUCCCG | 445 | 35.7 |  |  |  |
| UUAGAUAUGACGGAUACCAGCGUGUUGUAGAACAUGAGGAUCACCCAUGUAGUGAUCGUGCGCCCUUGGCAGCUGGUAUGUUUGG | 250 | 898 |  |  |  |
| ACUCGGUGUUUGUUGCUCCGAGUUUAUGAUACCAGUUAGUUUUAUGGCCCUUGGCAGCAUAGGACAUGAGGAUCACCCAUGUGUU | 31.7 | 53.8 |  |  |  |
| AGCGACAUGCAUGAUACCAGCUACAUGAGGAUCACCCAUGUACGUCAGUAAUGACUGUGUAGCCCUUGGCAGCAUAGAGCAUGUU |  |  | 17.4 | 53.6 |  |
| UAAAACAUGAGGAUCACCCAUGUAAAUGAUACCAGAGUGAUGAUCCUCCCUUGGCAGCAUAACGCUGAUUGGAAACAAUCAGCGA | 130 | 243 |  |  |  |
| ACUUUGUCGGGUGAUACCAGCCUCGGCAAAUCUCGUGCCGAACAUGAGGAUCACCCAUGUGGCCCUUGGCAGCACAUGACAACUC | 442 | 70 |  |  |  |
| AUCGCACCUGGUGAUACCAGCGUUUGCUCGUGACAUGAGGAUCACCCAUGUGGCCAGUGAUGCCCUUGGCAGCAUGGUCGGUGCA | 230 | 177 |  |  |  |
| UUCUGGUCCCGUGAUACCAGAGACAUGAGGAUCACCCAUGUACAUGAGGAUCACCCAUGUUUCCCUUGGCAGCACUGUAGGGAGC |  |  | 196 | 1220 |  |
| AUCGUACCUGAUGAUACCAGCAAUUGCUCGUAACAUGAGGAUCACCCAUGUGACCAGUGAUGCCCUUGGCAGCAUGGUCGGUGCA | 172 | 38.5 |  |  |  |
| AGCGCUAUGCAUGAUACCAGCUACAUGAGGAUCACCCAUGUGCGUCAGAAAUGACUGUGUAGCCCUUGGCAGCAUAAAGCAUGUA |  |  | 19.1 | 46.3 |  |
| AUAUGAUCAUGUGAUACCAGAAAUGGUAGUCCUCGCUGGAUUACAUGAGGAUCACCCAUGUUCCCUUGGCAGCAUAUGAUCAUAU |  |  | 66.6 | 751 |  |
